The record followed here is ChEMBL document CHEMBL3600334, “Neolignans from Aristolochia fordiana Prevent Oxidative Stress-Induced Neuronal Death through Maintaining the Nrf2/HO-1 Pathway in HT22 Cells” (J Nat Prod, 2015).

For series [1], the system named is HT-22. The experiment in a line: Cytotoxicity against mouse HT22 cells assessed as cell viability at 30 uM after 24 hrs by MTT assay. The note with it: ht-22, 24 h. It is filed as cell-based. The gist of the method: (§1)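 HT22 mouse hippocampal cells in DMEM/10% FBS, 37 °C, 5% CO2, seeded 10 000 cells/well and grown 24 h. Compounds added from DMSO stock (0.1% DMSO vehicle) for 24 h. MTT (5 mg/mL) 2 h at 37 °C, formazan dissolved in DMSO, OD 570 nm. Expressed as fold of untreated control; n = 6 wells.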

For series [2], the system named is HT-22. The experiment in a line: Cytotoxicity against mouse HT22 cells assessed as […] at 30 uM after 24 hrs by MTT assay. It is filed as cell-based. The following applies: ht-22, 24 h. The gist of the method:
as §1

Series [3] concerns HT-22. The experiment in a line: Neuroprotective activity in mouse HT22 cells assessed as decrease of glutamate-induced decrease in Nrf2/HO-1 protein expression at 30 uM pretreated 30 mins before glutamate challenge measured after 12 hrs by Western blotting assay. It is filed as functional, cell-based.
Series [4] concerns HT-22. The experiment in a line: Neuroprotective activity in mouse HT22 cells assessed as decrease of glutamate-induced ROS production at 30 uM pretreated 30 mins before glutamate challenge measured after 12 hrs using H2DCF-DA staining by fluorescence assay. It is filed as functional, cell-based. The method, boiled down:
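HT22 cells given 30 μM compound 30 min before 2 mM glutamate for 12 h. After a PBS wash, stained with 10 μM H2-DCF-DA in serum-free medium, 25 min, 37 °C, dark. Cells photographed, then lysed in 1% Triton X-100/PBS 10 min at 37 °C. Fluorescence read at ex 490/em 525 nm, as percent of untreated control.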

The subject of series [5] is HT-22. The experiment in a line: Neuroprotective activity in mouse HT22 cells assessed as protection against glutamate-induced cell death pretreated 30 mins before glutamate challenge measured after 24 hrs by MTT assay. It is filed as functional, cell-based. The method, boiled down: (§2)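 HT22 cells seeded 10 000/well, 24 h. Compounds (0.1% DMSO vehicle) added 30 min before 2 mM glutamate, then 24 h. MTT (5 mg/mL) 2 h at 37 °C, formazan in DMSO, OD 570 nm. Fold of untreated control; mean ± SD, n = 6.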

Series [6] deals with HT-22. The experiment in a line: Neuroprotective activity in mouse HT22 cells assessed as protection against glutamate-induced change in cell morphology at 1 to 30 uM pretreated 30 mins before glutamate challenge measured after 24 hrs by MTT assay. It is filed as functional, cell-based. The following applies: in the assay text read “by photomicroscopy” for “by MTT assay”. The method, boiled down:
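HT22 cells given compounds 30 min before 2 mM glutamate for 24 h. Morphology then photographed under a photomicroscope.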

In series [7] the test system is HT-22. Nature of the series: Neuroprotective activity in mouse HT22 cells assessed as protection against glutamate-induced cell death at 1 to 30 uM pretreated 30 mins before glutamate challenge measured after 24 hrs by MTT assay. It is filed as functional, cell-based. The method, boiled down:
as §2

Series [8] has as its system HT-22. Nature of the series: Effect on Nrf2/HO-1 protein expression in mouse HT22 cells at 30 uM after 12 hrs by Western blotting assay.
The subject of series [9] is HT-22. The experiment in a line: Neuroprotective activity in mouse HT22 cells assessed as decrease of glutamate-induced decrease in Bcl-2 protein expression at 30 uM pretreated […] by Western blotting assay.
Series [10] has as its system HT-22. Nature of the series: Neuroprotective activity in mouse HT22 cells assessed as decrease of glutamate-induced increase in LDH level at 30 uM pretreated 30 mins before glutamate challenge measured after 24 hrs.

The source made the active and inactive calls. The rule behind the calls is not given here.

On to `C/C=C/c1cc(OC)c2oc(-c3ccc(O)c(OC)c3)c(C)c2c1`, for which the Activity entry is “Non-toxic” with HT-22 [1], “Toxic” in the series on HT-22 [2] and “Dose-dependent effect” in the series on HT-22 [5]. Besides, the result in the series with HT-22 [3], in the series on HT-22 [4], with HT-22 [6], in the series with HT-22 [7], in the series on HT-22 [9] and in the series on HT-22 [10] was Active. For the same molecule, in the series on HT-22 [8], the result was inactive.
Consider `C/C=C/c1cc(OC)c2c(c1)[C@@H](C)[C@H](c1ccc(O)c(OC)c1)O2` [LICARINE A], for which the figures for the Activity result with HT-22 [1] and in the series on HT-22 [5] were “Non-toxic” and “Dose-dependent effect”, respectively. Moreover, the outcome in the series with HT-22 [3], with HT-22 [4], in the series on HT-22 [6], with HT-22 [7], in the series on HT-22 [9] and in the series on HT-22 [10] was Active. Moreover, the outcome in the series with HT-22 [8] was inactive.
On to `C/C=C/c1cc(OC)c2oc(-c3ccc(O)cc3)c(C)c2c1`, for which the Activity result is “Non-toxic” with HT-22 [1] and “Dose-dependent effect” with HT-22 [5]. Besides, the result with HT-22 [3], with HT-22 [4], in the series with HT-22 [6], in the series with HT-22 [7], with HT-22 [9] and with HT-22 [10] was Active. The outcome in the series with HT-22 [8] was inactive.
As to `COc1cc([C@H]2O[C@@H](c3ccc(O)c(OC)c3)[C@@H](C)[C@@H]2C)ccc1O`, the results for the Activity result in the series with HT-22 [1] and with HT-22 [5] were “Non-toxic” and “Dose-dependent effect”, respectively. Also, the outcome in the series on HT-22 [3], in the series with HT-22 [4], in the series with HT-22 [6], with HT-22 [7], in the series on HT-22 [9] and in the series on HT-22 [10] was Active. Also, in the series with HT-22 [8], the result was inactive.
For `COc1cc([C@H]2O[C@@H](c3ccc(O)c(OC)c3)[C@H](C)[C@@H]2C)ccc1O` [NECTANDRIN B], the Activity entry in the series with HT-22 [1] was “Non-toxic”; in the series on HT-22 [5], “Dose-dependent effect”. The result with HT-22 [3], with HT-22 [4], in the series on HT-22 [6], with HT-22 [7], in the series on HT-22 [9] and in the series with HT-22 [10] was Active. Moreover, the result in the series on HT-22 [8] was inactive.
For the molecule `C/C=C/c1ccc2oc(-c3ccc(O)cc3)c(C)c2c1` [RATANIAPHENOL II], the Activity result in the series on HT-22 [1] was “Non-toxic”; in the series with HT-22 [2], “Toxic”; with HT-22 [5], “Dose-dependent effect”. Besides, the result in the series on HT-22 [3], in the series with HT-22 [4], in the series with HT-22 [6], in the series on HT-22 [7], in the series with HT-22 [9] and in the series with HT-22 [10] was Active. In addition, the result in the series on HT-22 [8] was inactive.
